Reference: ChEMBL document CHEMBL2311388, “Carbamoyl pyridone HIV-1 integrase inhibitors. 2. Bi- and tricyclic derivatives result in superior antiviral and pharmacokinetic profiles” (J Med Chem, 2013)

Assays:
[1] = (§1) Volume of distribution at steady state in rat at 1 mg/kg, iv and 5 mg/kg, po; format: ADME, organism-based; details: in vivo, read-out: Vdss
[2] = tested on: Human immunodeficiency virus 1; assay: Selectivity ratio of IC50 for wild type HIV1 3B infected in human MT4 cells in presence of human serum albumin to IC50 for wild type HIV1 3B infected in human MT4 cells; format: functional
[3] = tested on: Human immunodeficiency virus 1; assay: Selectivity ratio of IC50 for RAL-resistant HIV1 harboring integrase Y143R mutant to IC50 for wild type HIV1 3B; format: functional
[4] = tested on: Human immunodeficiency virus 1; assay: Selectivity ratio of IC50 for RAL-resistant HIV1 harboring integrase Q148K mutant to IC50 for wild type HIV1 3B; format: functional
[5] = Ratio of plasma concentration in rat after 24 hrs to IC50 for wild type HIV1 3B infected in human MT4 cells in presence of human serum albumin; format: ADME, cell-based; details: mt4, 24 h
[6] = tested on: Human immunodeficiency virus 1; assay: Selectivity ratio of IC50 for RAL-resistant HIV1 harboring integrase N155H mutant to IC50 for wild type HIV1 3B; format: functional
[7] = Half life in rat at 1 mg/kg, iv and 5 mg/kg, po; format: ADME, organism-based; details: in vivo
[8] = Cytotoxicity against human MT4 cells assessed as growth inhibition after 4 days by MTT assay; format: cell-based
How it was run: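 MT-4 cells; values given as mean ± s.d. of three independent experiments.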

[9] = tested on: Human immunodeficiency virus 1; assay: Antiviral activity against wild type HIV1 3B infected in human MT4 cells assessed as cell viability by MTT assay in presence of human serum albumin; format: functional, organism-based; details: Human immunodeficiency virus 1, 3B
How it was run: (§2)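 HIV-1 replication in MT-4 cells read by MTT. Values are mean ± s.d. of three independent experiments. The protein-adjusted value is derived from the MT-4/MTT IC50 and the shift seen with human serum albumin. Detailed conditions are those of the earlier paper in the series.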

[10] = tested on: Human immunodeficiency virus 1; assay: Antiviral activity against wild type HIV1 3B infected in human MT4 cells assessed as cell viability by MTT assay; format: functional, organism-based; details: Human immunodeficiency virus 1, 3B; how it was run: as §2
[11] = Oral bioavailability in rat at 5 mg/kg; format: ADME, organism-based; details: in vivo
[12] = Total clearance in rat at 1 mg/kg, iv and 5 mg/kg, po; format: ADME, organism-based; details: in vivo
Rattus norvegicus = assay: as §1; format: ADME, organism-based; details: in vivo

SMILES	Vd [1] [L/kg]	Ratio IC50 [2]	Ratio IC50 [3]	Ratio IC50 [4]	Ratio [5]	Ratio IC50 [6]	half-life [7] [h]	CC50 at 96 h [8] [nM]	IC50 [9] [nM]	IC50 [10] [nM]	bioavailability [11] [%]	clearance [12] [mL/min/kg]	Vdss (Rattus norvegicus) [L/kg]
COC(=O)c1[nH]cc(C(=O)NCc2ccc(F)cc2)c(=O)c1O	0.2	12	1.5	200	3.4	21	4.7	–	–	–	–	–	–
CN(C)C(=O)CN1CCn2cc(C(=O)NCc3ccc(F)cc3)c(=O)c(O)c2C1=O	–	2.4	–	–	–	–	–	> 200000	62	26	–	–	–
CC(C)OCCn1ccn2cc(C(=O)NCc3ccc(F)cc3)c(=O)c(O)c2c1=O	–	4.4	–	39	–	–	–	49000	19	4.3	–	–	–
CC(C)OCCN1CCn2cc(C(=O)NCc3ccc(F)cc3)c(=O)c(O)c2C1=O	–	3.1	–	9.9	–	–	–	30000	13	4.2	–	–	–
O=C(NCc1ccc(F)cc1)c1cn2ccn(CCOc3ccccc3)c(=O)c2c(O)c1=O	–	11	–	>250	–	–	–	2400	48	4.4	–	–	–
O=C(NCc1ccc(F)cc1)c1cn2c(c(O)c1=O)C(=O)N(CCOc1ccccc1)CC2	–	9.5	–	17	–	–	–	10000	65	6.8	–	–	–
O=C(NCc1ccc(F)cc1)c1cn2ccn(C3CCCCC3)c(=O)c2c(O)c1=O	–	13	–	>250	–	–	–	> 200000	156	12	–	–	–
O=C(NCc1ccc(F)cc1)c1cn2c(c(O)c1=O)C(=O)N(C1CCCCC1)CC2	–	4.4	–	>250	–	–	–	> 240000	29	6.5	–	–	–
COCCN1C(=O)c2c(O)c(=O)c(C(=O)NCc3ccc(F)cc3)cn2CC1O (configuration not stated)	0.14	3.7	1.5	2.1	117	1.5	7.6	83000	14.1	3.8	14	0.24	–
COCCn1ccn2cc(C(=O)NCc3ccc(F)cc3)c(=O)c(O)c2c1=O	–	17	1.6	35	2600	3.7	11	> 200000	27	1.6	40	0.02	0.015
COCCN1CCn2cc(C(=O)NCc3ccc(F)cc3)c(=O)c(O)c2C1=O	0.12	3.1	1.5	18	27	1.5	3.4	52000	18	5.9	41	0.51	–
O=C(NCc1ccc(F)cc1)c1cn2ccn(CCN3CCOCC3)c(=O)c2c(O)c1=O	–	3	–	>250	–	–	–	36000	20	6.6	–	–	–
O=C(NCc1ccc(F)cc1)c1cn2c(c(O)c1=O)C(=O)N(CCN1CCOCC1)CC2	–	1.6	–	–	–	–	–	160000	34	21	–	–	–
CN(C)C(=O)Cn1ccn2cc(C(=O)NCc3ccc(F)cc3)c(=O)c(O)c2c1=O	–	4.1	–	–	–	–	–	> 200000	144	35	–	–	–
COCCN1CCCN2C(=O)c3c(O)c(=O)c(C(=O)NCc4ccc(F)cc4)cn3CC12 (racemic)	–	3.9	–	5.7	–	–	–	9800	20.3	5.2	–	–	–
CN1CCCCN2C(=O)c3c(O)c(=O)c(C(=O)NCc4ccc(F)cc4)cn3CC12 (racemic)	–	4.9	–	4.2	–	–	–	> 200000	31.4	6.4	–	–	–
CC(C)CN1CCCCN2C(=O)c3c(O)c(=O)c(C(=O)NCc4ccc(F)cc4)cn3CC12 (racemic)	–	17	–	3.2	–	–	–	13000	91.8	5.4	–	–	–
CC(=O)N1CCCN2C(=O)c3c(O)c(=O)c(C(=O)NCc4ccc(F)cc4)cn3CC12 (racemic)	–	2	–	–	–	–	–	> 200000	58	29	–	–	–
CS(=O)(=O)N1CCCN2C(=O)c3c(O)c(=O)c(C(=O)NCc4ccc(F)cc4)cn3CC21 (racemic)	–	2.8	–	–	–	–	–	> 220000	120	43	–	–	–
O=C(NCc1ccc(F)cc1)c1cn2c(c(O)c1=O)C(=O)N1CCOC1C2 (racemic)	–	52	–	19	–	–	–	72000	140	2.7	–	–	–
O=C(NCc1ccc(F)cc1)c1cn2c(c(O)c1=O)C(=O)N1CCCOC1C2 (racemic)	0.13	7.9	1.6	2.8	685	1.6	17	18000	26.9	3.4	–	0.1	–
O=C(NCc1ccc(F)cc1)c1cn2c(c(O)c1=O)C(=O)N1CCCCOC1C2 (racemic)	–	7.6	–	2.2	–	–	–	26000	22	2.9	–	–	–
CC(C)N1CCN2C(=O)c3c(O)c(=O)c(C(=O)NCc4ccc(F)cc4)cn3CC21 (racemic)	–	3.4	–	39	–	–	–	8000	7.8	2.3	–	–	–
CN1CCCN2C(=O)c3c(O)c(=O)c(C(=O)NCc4ccc(F)cc4)cn3CC12 (racemic)	–	4.3	–	4.7	–	–	–	20000	16.3	3.8	–	–	–
CC(C)N1CCCN2C(=O)c3c(O)c(=O)c(C(=O)NCc4ccc(F)cc4)cn3CC21 (racemic)	–	4.3	–	9.1	–	–	–	7200	32.3	7.5	–	–	–
O=C(NCc1ccc(F)cc1)c1cn2c(c(O)c1=O)C(=O)N1CCCN(Cc3nccs3)C1C2 (racemic)	–	3.9	–	4.2	–	–	–	2800	12.9	3.3	–	–	–
COc1cc2c(cc1Cc1cccc(Cl)c1F)c(=O)c(C(=O)O)cn2[C@H](CO)C(C)C [ELVITEGRAVIR]	–	–	1.8	>1700	–	25	–	–	–	–	–	–	–
